Screening results from PubChem.
A selection: hits, their analogues and other compounds. The true share with any hit is near 2.3%.
NPY-Y1 antag = NPY-Y1 (human) receptor antagonism | inhibition, % at 3.6 µM | P25929 | HEK293-CNG Y1 cells, membrane potential fluorescence; NPY at EC95, then isoproterenol | 200,000 compounds, 1% hits | AID 1040;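 active means inhibition above the campaign mean inhibition of all tested compounds plus 3 SD, cut at about 20% in these data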
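Assay system: HEK293 cells with Y1 receptor plus CNG channel | Probe or stimulus: NPY (25 nM), isoproterenol (1 µM), Ro 20-1724 (25 µM) | Timing: Compound incubation 1 h at room temperature, readout 45 min post-stimulation | Measured by: Membrane-potential fluorescent dye readout | Benchmarks: High control isoproterenol alone, low control NPY with isoproterenol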
NPY-Y2 antag = antagonists of human neuropeptide Y receptor Y2; P49146; NPY-Y2 expressing cells, antagonist mode; inhibition, % at 2.7 µM; 140,000 compounds, 0.99% hits; in the data active means inhibition above about 17%
Target sequence (P49146 whole entry, looked up): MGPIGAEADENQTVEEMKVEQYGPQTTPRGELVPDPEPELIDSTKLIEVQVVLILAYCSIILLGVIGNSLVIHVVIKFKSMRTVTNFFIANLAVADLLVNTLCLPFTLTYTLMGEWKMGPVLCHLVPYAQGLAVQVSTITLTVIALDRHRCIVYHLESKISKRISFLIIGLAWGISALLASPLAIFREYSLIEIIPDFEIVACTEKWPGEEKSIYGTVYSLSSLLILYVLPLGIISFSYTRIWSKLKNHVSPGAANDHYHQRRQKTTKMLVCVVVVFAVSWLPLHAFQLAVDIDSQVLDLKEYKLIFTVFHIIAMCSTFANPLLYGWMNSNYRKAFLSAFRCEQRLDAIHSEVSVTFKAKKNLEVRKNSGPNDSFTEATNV
Tb hexokinase = blocks Trypanosoma brucei hexokinase 1 activity | recombinant TbHK1, G6PDH-coupled NADH A340 | inhibition, % at 10 µM | 220,000 compounds, 0.11% hits;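 active means inhibition of 50% or more in the single-dose primary screen; inactive means inhibition below 50%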
Calpain2 inh = blocks pig calpain II enzyme activity; 220,000 compounds, 0.37% hits; AID 1236; purified calpain II, fluorogenic peptide substrate, 30 min; inhibition, % at 16 µM;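 active means inhibition above about 50%, limit read from the data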
NPY-Y1 PAM-ag = potentiates or activates human NPY-Y1 receptor. NPY-Y1 expressing cells, potentiator/agonist activation. activation, % at 3.6 µM. 220,000 compounds, 0.37% hits; in the data active means activation above about 33%, passing the limit was not always enough;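 further: cells stimulated with NPY at EC10 then isoproterenol at EC100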
NPY2 pot ag = potentiates or activates human NPY-Y2 receptor. activation, % at 3.6 µM. P49146. AID 1359. 220,000 compounds, 0.45% hits. cells expressing NPY-Y2, potentiator/agonist read-out; in the data active means activation above about 27%;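 further: cells stimulated with NPY near EC25 plus isoproterenol at EC100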
NPY1 antag ctr = human NPY-Y1 antagonism in NPY-Y2 counter-screen; shares compounds with NPY-Y2 antag; cell-based NPY-Y1 antagonism counterscreen; inhibition, % at 3.6 µM; 710 compounds, 19% hits; in the data active means inhibition above about 20%;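 further: cells challenged with NPY then isoproterenol with cAMP sensed through a CNG channel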
NPY-Y2 ant conf = confirmation of human neuropeptide Y receptor Y2 antagonists; shares compounds with NPY-Y2 antag; HEK293 NPY-Y2 CNG channel, membrane potential fluorescence; inhibition, % at 2.8 µM; 710 compounds, 32% hits; AID 1257;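 active means mean inhibition of triplicate wells above the hit cutoff set in the primary screen, cut at about 17% in these data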
A number is an active result.

Screening COC(=O)c1cc2c(ccn2-c2ccc(F)cc2)n1Cc1ccc(C#N)cc1 returned NPY-Y1 antag inactive, NPY-Y2 antag 19, Tb hexokinase inactive, Calpain2 inh inactive, NPY-Y1 PAM-ag inactive, NPY2 pot ag inactive, NPY1 antag ctr inactive and NPY-Y2 ant conf inactive.
`COc1ccc(CN2CCN(c3ncccn3)CC2)c(OC)c1` gave NPY-Y1 antag inactive, NPY-Y2 antag 18, Tb hexokinase inactive, Calpain2 inh inactive, NPY-Y1 PAM-ag inactive, NPY2 pot ag inactive, NPY1 antag ctr inactive and NPY-Y2 ant conf inactive.
`OC[C@H]1O[C@@H](n2cnc3c(Nc4ccccc4)ncnc32)[C@H](O)[C@@H]1O` gave NPY-Y1 antag inactive, NPY-Y2 antag 22.4, Tb hexokinase inactive, Calpain2 inh inactive, NPY-Y1 PAM-ag inactive, NPY2 pot ag inactive, NPY1 antag ctr inactive and NPY-Y2 ant conf 48.5.
Screening CCCc1n(CC)c2ccccc2[n+]1CC(O)COC1CCCCC1 (configuration not stated) returned NPY-Y1 antag inactive, Tb hexokinase inactive, Calpain2 inh inactive, NPY-Y1 PAM-ag inactive and NPY2 pot ag inactive.
Screening COc1ccccc1Oc1ccc2c(c1)C(=O)N(c1ccc(O)cc1)C2=O returned NPY-Y1 antag inactive, NPY-Y2 antag 18.0, Tb hexokinase inactive, Calpain2 inh inactive, NPY-Y1 PAM-ag inactive, NPY2 pot ag inactive, NPY1 antag ctr inactive and NPY-Y2 ant conf inactive.
Screening CCCC(C)NC(=O)COC(=O)c1cccc(NS(C)(=O)=O)c1 (configuration not stated) returned Tb hexokinase inactive, Calpain2 inh inactive, NPY-Y1 PAM-ag inactive and NPY2 pot ag inactive.
Screening Cc1cccc(N/N=C(\C=N\N)C(=O)c2ccc(Br)cc2)c1 returned NPY-Y1 antag inactive, Tb hexokinase inactive, Calpain2 inh inactive, NPY-Y1 PAM-ag inactive and NPY2 pot ag inactive.
Cc1c(Cl)cccc1NC(=S)N1CCC(N(C)CC2CCCO2)CC1 (configuration not stated) was read as NPY-Y1 antag inactive, Tb hexokinase inactive, Calpain2 inh inactive, NPY-Y1 PAM-ag inactive and NPY2 pot ag inactive.
Cc1ccc(NC(=S)/N=C(\N)Nc2nc(C)c3cc(C)ccc3n2)c(C)c1 was read as NPY-Y1 antag inactive, NPY-Y2 antag 18, Tb hexokinase inactive, Calpain2 inh inactive, NPY-Y1 PAM-ag inactive, NPY2 pot ag inactive, NPY1 antag ctr inactive and NPY-Y2 ant conf 20.
O=C(Nc1ccc(F)cc1)/C(=C1/CCCCCN1)[N+](=O)[O-] was read as Tb hexokinase inactive, Calpain2 inh inactive, NPY-Y1 PAM-ag inactive and NPY2 pot ag inactive.
Screening COc1ccc(-n2c(C)cc(C(=O)CN3C(=O)c4ccccc4C3=O)c2C)cc1 returned NPY-Y1 antag inactive, NPY-Y2 antag inactive, Tb hexokinase inactive, Calpain2 inh inactive, NPY-Y1 PAM-ag inactive and NPY2 pot ag inactive.
`COCCOC(=O)c1c(C)oc2ccc(O)c(CN3CCC(C)CC3)c12` gave NPY-Y1 antag inactive, NPY-Y2 antag inactive, Tb hexokinase inactive, Calpain2 inh inactive, NPY-Y1 PAM-ag inactive and NPY2 pot ag inactive.
For COC(=O)C1=CN(Cc2ccc(OC)cc2)C=C(C(=O)OC)C1c1ccsc1 the results were NPY-Y1 antag inactive, Tb hexokinase inactive, Calpain2 inh inactive, NPY-Y1 PAM-ag inactive and NPY2 pot ag inactive.
O=c1c2ccccc2nnn1CSc1ccccc1 was read as NPY-Y1 antag inactive, NPY-Y2 antag 23.9, Tb hexokinase inactive, Calpain2 inh inactive, NPY-Y1 PAM-ag inactive, NPY2 pot ag inactive, NPY1 antag ctr inactive and NPY-Y2 ant conf inactive.
Screening Cc1ccc(N(C)C(=O)c2ccc(CNc3c(N4CCC(C)CC4)c(=O)c3=O)cc2)cc1 returned Tb hexokinase inactive, Calpain2 inh inactive, NPY-Y1 PAM-ag inactive and NPY2 pot ag inactive.
Screening O=C(COc1cccc(Cl)c1)Nc1ccc2c(c1)CCC2 returned NPY-Y1 antag inactive, NPY-Y2 antag inactive, Tb hexokinase inactive, Calpain2 inh inactive, NPY-Y1 PAM-ag inactive and NPY2 pot ag inactive.
`CCS(=O)(=O)N1Cc2ccccc2CC1C(=O)NC(C)C12CC3CC(CC(C3)C1)C2` (configuration not stated) gave NPY-Y1 antag inactive, NPY-Y2 antag 19.4, Tb hexokinase inactive, Calpain2 inh inactive, NPY-Y1 PAM-ag inactive, NPY2 pot ag inactive, NPY1 antag ctr inactive and NPY-Y2 ant conf inactive.
`COc1ccc(C2(CNC(=O)c3cccs3)CCOCC2)cc1` gave NPY-Y1 antag inactive, Tb hexokinase inactive, Calpain2 inh inactive, NPY-Y1 PAM-ag inactive and NPY2 pot ag inactive.
Screening O=C(Nc1ccc2ccccc2c1)N1CCCN(CCOc2ccccc2)CC1 returned Tb hexokinase inactive, Calpain2 inh inactive, NPY-Y1 PAM-ag inactive and NPY2 pot ag inactive.
For C(#Cc1ccccc1)C[N+]1(CC#Cc2cccc3ccccc23)CCCC1 the results were NPY-Y1 antag inactive, NPY-Y2 antag 17.8, Tb hexokinase inactive, Calpain2 inh inactive, NPY-Y1 PAM-ag inactive, NPY2 pot ag inactive, NPY1 antag ctr inactive and NPY-Y2 ant conf inactive.
Screening O=C(CSCc1ccc(Cl)cc1)N/N=C/c1c(Cl)cccc1Cl returned NPY-Y1 antag inactive, NPY-Y2 antag 17, Tb hexokinase inactive, Calpain2 inh inactive, NPY-Y1 PAM-ag inactive, NPY2 pot ag inactive, NPY1 antag ctr inactive and NPY-Y2 ant conf 26.
`C/C=C/Cn1c(SCc2ccc(C)cc2)nc2c1c(=O)[nH]c(=O)n2C` gave NPY-Y1 antag inactive, NPY-Y2 antag 26.3, Tb hexokinase inactive, Calpain2 inh inactive, NPY-Y1 PAM-ag inactive, NPY2 pot ag inactive, NPY1 antag ctr 22.5 and NPY-Y2 ant conf 42.4.
For O=C(CSc1cccc2cccc(Cl)c12)OCC(=O)N1CCN(C(=O)c2ccco2)CC1 the results were NPY-Y1 antag inactive, NPY-Y2 antag 18.8, Tb hexokinase inactive, Calpain2 inh inactive, NPY-Y1 PAM-ag inactive, NPY2 pot ag inactive, NPY1 antag ctr inactive and NPY-Y2 ant conf inactive.
For COC(=O)c1ccc(C)c(NC(=O)C2COc3ccccc3O2)c1 (configuration not stated) the results were NPY-Y1 antag inactive, NPY-Y2 antag inactive, Tb hexokinase inactive, Calpain2 inh inactive, NPY-Y1 PAM-ag inactive and NPY2 pot ag inactive.
Screening Cc1ccc(NC(=S)NCc2ccc3c(c2)OCO3)c(C)c1 returned NPY-Y1 antag inactive, NPY-Y2 antag 21, Tb hexokinase inactive, Calpain2 inh inactive, NPY-Y1 PAM-ag inactive, NPY2 pot ag inactive, NPY1 antag ctr inactive and NPY-Y2 ant conf inactive.
Screening CC(Nc1ccc2c(c1)OCCO2)C(=O)N1c2ccccc2CC1C (configuration not stated) returned NPY-Y1 antag inactive, Tb hexokinase inactive, Calpain2 inh inactive, NPY-Y1 PAM-ag inactive and NPY2 pot ag inactive.
`Cc1cc(C(=O)CSc2nc3ccccc3c(=O)[nH]2)c(C)n1CC1CCCO1` (configuration not stated) gave NPY-Y1 antag inactive, Tb hexokinase inactive, Calpain2 inh inactive, NPY-Y1 PAM-ag inactive and NPY2 pot ag inactive.
